Assay results from different studies.
Protocols differ between the studies behind these lines.

Compound | target or system | assay | system | setting | endpoint | value
CC1(CN)CCN(c2cnc3c(Sc4ccncc4Cl)n[nH]c3n2)CC1 |  |  | male Sprague-Dawley rat, plasma | oral, 10 mg/kg | half-life | 2.47 h
COc1cc(C2NC(=O)NC(C)=C2C(=O)OC(C)C)ccc1OCc1ccccc1 (stereo not shown) | MCF-10A | cell growth or viability, MTT |  | 50 µM, 96 h | viability | 91%
CC(=Nc1ccc(N=Cc2cnccn2)cc1)N(C)C |  |  | male Sprague-Dawley rat, plasma | intravenous, 20 mg/kg | half-life | 1.53 h
N#C[C@@]12C[C@@H]1[C@@H](n1cnc3c(N[C@@H](C4CCC4)C4CC4)nc(I)nc31)[C@H](O)[C@@H]2O |  |  | male Wistar rat, plasma | oral, 1 mg/kg | half-life | 2.2 h
CC1=C(C(=O)OC(C)C)C(c2cccc(O)c2)NC(=S)N1 (stereo not shown) | MCF-10A | cell growth or viability, MTT |  | 50 µM, 96 h | viability | 93%
Nc1ccc(/C=C/C(=O)NCc2cc3cc(-c4ccc(C(=O)N5CCC(F)(F)CC5)cc4)cc(-c4ccc(F)cc4)c3o2)cn1 |  |  | rat, plasma | intravenous, 1 mg/kg | half-life | 5.61 h
O=C(C=Cc1ccccc1)Nc1cc(-c2ccnc(N3CCC(O)CC3)c2)ccn1 |  |  | female Sprague-Dawley rat, plasma | intravenous, 5 mg/kg | half-life | 0.47 h
CC1=C(C(=O)OC(C)C)C(c2cccc(O)c2)NC(=O)N1 (stereo not shown) | MCF-10A | cell growth or viability, MTT |  | 50 µM, 96 h | viability | 87%
O=C1CC[C@H](N2Cc3cc(N4CCN(CC5CCN(c6ccc([C@@H]7c8ccc(O)cc8CC[C@@H]7c7ccccc7)cc6)CC5)CC4)ccc3C2=O)C(=O)N1 |  |  | female Sprague-Dawley rat, plasma | oral, 20 mg/kg, fasted | half-life | 5.24 h
C/C(=N\c1ccc(O)cc1)c1cc2ccccc2n1C |  |  | male Sprague-Dawley rat, plasma | intravenous, 5 mg/kg, 5 min, single dose | concentration | 173 ng/mL
COc1cccc2c1C(=O)c1c(O)c3c(c(O)c1C2=O)C[C@@](O)(C(=O)CO)C[C@@H]3O[C@H]1C[C@H](N)[C@H](O)[C@H](C)O1 | K562 | cell growth or viability, MTT |  | 100 µg/mL | viability | 23.9%
COc1cc(C2NC(=O)NC(C)=C2C(=O)OC(C)C)cc(OC)c1OC (stereo not shown) | MCF-10A | cell growth or viability, MTT |  | 50 µM, 96 h | viability | 92%
O=C(c1ccc(OCCN2CCCCC2)cc1)c1c(-c2ccc(O)cc2)sc2cc(O)ccc12 | Broad substrate specificity ATP-binding cassette transporter ABCG2 (ABCG2, Homo sapiens, UniProt Q9UNQ0) | transporter uptake, inhibitor | Sf9 | 10 µM, pH 7, cell membranes | inhibition | ~50%
